Active and inactive are the calls of the source. The rule behind the calls is not given here.
Experiments:
A549 [1] = assay: Induction of apoptosis in human A549 cells assessed as early apoptotic cells at 0.5 uM after 48 hrs by AnnexinV-FITC/PI staining-based flow cytometric analysis (reference value: 2.91%); type: functional
[2] = biological target: Protein-tyrosine kinase 2-beta (Homo sapiens) (UniProt Q14289); assay: Inhibition of recombinant full-length human Pyk2 at 1 uM using poly(Glu, Tyr) 4:1 as substrate measured after 40 mins in presence of [gamma33P]ATP by scintillation counting method relative to control
[3] = biological target: Calcium/calmodulin-dependent protein kinase type 1B (Homo sapiens) (UniProt Q6P2M8); assay: Inhibition of full-length recombinant human CaMK1 beta at 1 uM using KKLRRTLSFAEPG as substrate measured after 40 mins in presence of [gamma33P]ATP by scintillation counting method relative to control
In short: (§1)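 Single-point inhibition at 1 µM was measured in the Eurofins KinaseProfiler panel. Values are the mean of two independent experiments.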

[4] = biological target: Serine/threonine-protein kinase BRSK1 (Homo sapiens) (UniProt Q8TDC3); assay: Inhibition of recombinant human BrSK1 (2 to end residues) at 1 uM using KKKVSRSGLYRSPSMPENLNRPR as substrate measured after 40 mins in presence of [gamma33P]ATP by scintillation counting method relative to control
Sequence of Serine/threonine-protein kinase BRSK1 (Homo sapiens) (Q8TDC3 whole entry): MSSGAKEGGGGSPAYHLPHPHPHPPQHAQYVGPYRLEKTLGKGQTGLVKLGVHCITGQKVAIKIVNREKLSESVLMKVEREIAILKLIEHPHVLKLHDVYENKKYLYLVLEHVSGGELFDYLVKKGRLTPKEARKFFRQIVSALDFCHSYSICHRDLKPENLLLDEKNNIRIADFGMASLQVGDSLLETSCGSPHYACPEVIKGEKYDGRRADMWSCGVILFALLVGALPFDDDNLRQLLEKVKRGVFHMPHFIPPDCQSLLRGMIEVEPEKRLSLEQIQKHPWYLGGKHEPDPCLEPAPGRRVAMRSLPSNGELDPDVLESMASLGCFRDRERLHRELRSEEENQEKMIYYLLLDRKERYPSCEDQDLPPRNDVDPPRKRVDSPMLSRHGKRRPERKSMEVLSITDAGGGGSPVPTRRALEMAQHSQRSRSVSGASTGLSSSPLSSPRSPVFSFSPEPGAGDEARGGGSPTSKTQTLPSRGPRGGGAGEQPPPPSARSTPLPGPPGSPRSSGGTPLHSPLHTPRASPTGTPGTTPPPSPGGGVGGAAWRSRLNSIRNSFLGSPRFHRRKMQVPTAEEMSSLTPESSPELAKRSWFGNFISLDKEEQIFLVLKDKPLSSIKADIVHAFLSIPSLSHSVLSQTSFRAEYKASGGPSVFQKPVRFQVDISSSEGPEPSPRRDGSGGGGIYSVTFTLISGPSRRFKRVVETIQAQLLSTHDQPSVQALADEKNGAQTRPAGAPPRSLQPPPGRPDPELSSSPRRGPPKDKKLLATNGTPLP

[5] = system: Proto-oncogene tyrosine-protein kinase Src (Homo sapiens), P12931 [T341M]; assay: Inhibition of recombinant full-length human Src T341M mutant at 1 uM using GGEEEEYFELVKKKK as substrate measured after 40 mins in presence of [gamma33P]ATP by scintillation counting method relative to control
Sequence of Proto-oncogene tyrosine-protein kinase Src (Homo sapiens), P12931 [T341M] (P12931 whole entry T341M, looked up): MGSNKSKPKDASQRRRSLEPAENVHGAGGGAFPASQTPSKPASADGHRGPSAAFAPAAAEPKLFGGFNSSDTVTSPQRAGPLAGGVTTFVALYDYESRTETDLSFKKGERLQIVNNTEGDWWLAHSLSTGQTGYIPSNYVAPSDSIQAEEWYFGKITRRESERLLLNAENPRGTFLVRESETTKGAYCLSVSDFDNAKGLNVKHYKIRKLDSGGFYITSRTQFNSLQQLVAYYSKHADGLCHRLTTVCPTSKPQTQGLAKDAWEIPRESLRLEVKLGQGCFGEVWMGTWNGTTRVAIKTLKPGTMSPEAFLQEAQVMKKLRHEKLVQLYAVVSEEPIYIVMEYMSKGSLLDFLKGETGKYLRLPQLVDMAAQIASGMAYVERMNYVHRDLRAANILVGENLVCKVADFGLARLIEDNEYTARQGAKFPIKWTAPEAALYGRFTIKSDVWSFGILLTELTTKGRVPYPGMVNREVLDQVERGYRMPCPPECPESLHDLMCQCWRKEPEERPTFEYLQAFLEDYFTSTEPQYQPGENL

[6] = biological target: Testis-specific serine/threonine-protein kinase 1 (Homo sapiens) (UniProt Q9BXA7); assay: Inhibition of recombinant full-length human TSSK1 at 1 uM using KKKVSRSGLYRSPSMPENLNRPR as substrate measured after 40 mins in presence of [gamma33P]ATP by scintillation counting method relative to control
Sequence of Testis-specific serine/threonine-protein kinase 1 (Homo sapiens) (Q9BXA7 whole entry): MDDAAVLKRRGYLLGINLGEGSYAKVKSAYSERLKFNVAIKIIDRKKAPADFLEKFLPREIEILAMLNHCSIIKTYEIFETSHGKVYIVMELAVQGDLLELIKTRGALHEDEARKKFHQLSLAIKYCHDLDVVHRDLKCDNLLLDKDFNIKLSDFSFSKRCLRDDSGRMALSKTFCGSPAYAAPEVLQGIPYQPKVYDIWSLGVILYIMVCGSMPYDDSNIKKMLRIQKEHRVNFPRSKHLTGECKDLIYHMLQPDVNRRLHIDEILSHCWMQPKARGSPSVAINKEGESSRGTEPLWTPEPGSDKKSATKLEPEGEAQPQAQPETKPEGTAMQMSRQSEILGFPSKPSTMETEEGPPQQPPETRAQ

[7] = biological target: CDC7/Cyclin B1 (Homo sapiens) (UniProt P14635+O00311); assay: Inhibition of recombinant full-length human CDC7/cyclinB1 at 1 uM using Histone H1 as substrate measured after 120 mins in presence of [gamma33P]ATP by scintillation counting method relative to control; type: protein-complex assay
Sequence of CDC7/Cyclin B1 (Homo sapiens) (O00311 whole entry, looked up): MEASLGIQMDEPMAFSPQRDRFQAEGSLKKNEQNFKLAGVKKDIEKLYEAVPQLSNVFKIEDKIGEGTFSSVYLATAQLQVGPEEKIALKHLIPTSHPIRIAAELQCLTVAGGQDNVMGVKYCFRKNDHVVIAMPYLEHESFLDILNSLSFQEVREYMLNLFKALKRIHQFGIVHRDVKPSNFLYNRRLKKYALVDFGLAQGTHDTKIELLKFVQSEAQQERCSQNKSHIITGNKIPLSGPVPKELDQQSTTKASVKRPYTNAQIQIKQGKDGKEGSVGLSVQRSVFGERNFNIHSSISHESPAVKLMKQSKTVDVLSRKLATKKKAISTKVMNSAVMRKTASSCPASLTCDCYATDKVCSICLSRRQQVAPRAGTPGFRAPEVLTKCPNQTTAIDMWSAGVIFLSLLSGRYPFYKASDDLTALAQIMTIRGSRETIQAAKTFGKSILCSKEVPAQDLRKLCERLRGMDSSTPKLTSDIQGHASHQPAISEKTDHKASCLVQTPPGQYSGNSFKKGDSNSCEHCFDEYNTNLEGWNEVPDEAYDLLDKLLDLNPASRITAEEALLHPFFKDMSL
Sequence of CDC7/Cyclin B1 (Homo sapiens) (P14635 whole entry, looked up): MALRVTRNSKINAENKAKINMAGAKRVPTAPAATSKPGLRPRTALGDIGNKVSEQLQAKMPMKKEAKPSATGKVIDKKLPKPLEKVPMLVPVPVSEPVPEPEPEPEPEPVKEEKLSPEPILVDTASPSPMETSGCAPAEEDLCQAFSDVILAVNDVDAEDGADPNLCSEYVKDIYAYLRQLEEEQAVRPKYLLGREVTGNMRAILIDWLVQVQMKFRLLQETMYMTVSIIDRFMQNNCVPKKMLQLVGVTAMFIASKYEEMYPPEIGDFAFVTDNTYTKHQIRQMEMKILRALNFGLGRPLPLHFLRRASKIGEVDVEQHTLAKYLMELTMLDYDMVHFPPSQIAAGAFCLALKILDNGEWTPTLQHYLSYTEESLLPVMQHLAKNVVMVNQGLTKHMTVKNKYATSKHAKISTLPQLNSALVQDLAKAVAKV

[8] = biological target: Cyclin-dependent kinase 2/cyclin E1 (Homo sapiens) (UniProt P24864+P24941); assay: Inhibition of recombinant full-length human CDK2/cyclinE at 1 uM using Histone H1 as substrate measured after 40 mins in presence of [gamma33P]ATP by scintillation counting method relative to control; type: protein-complex assay
[9] = biological target: Serine/threonine-protein kinase WNK1 (Homo sapiens) (UniProt Q9H4A3); assay: Inhibition of recombinant human WNK1 (1 to 491 residues) at 1 uM using MBP as substrate measured after 120 mins in presence of [gamma33P]ATP by scintillation counting method relative to control
[10] = biological target: Serine/threonine-protein kinase 26 (Homo sapiens) (UniProt Q9P289); assay: Inhibition of recombinant human MST4 (4 to 304 residues) at 1 uM using RLGRDKYKTLRQIRQ as substrate measured after 40 mins in presence of [gamma33P]ATP by scintillation counting method relative to control
[11] = biological target: BDNF/NT-3 growth factors receptor (Homo sapiens) (UniProt Q16620); assay: Inhibition of recombinant human TRKB (455 to end residues) at 1 uM using poly(Glu, Tyr) 4:1 as substrate measured after 40 mins in presence of [gamma33P]ATP by scintillation counting method relative to control
Sequence of BDNF/NT-3 growth factors receptor (Homo sapiens) (Q16620 32-822 limits assumed): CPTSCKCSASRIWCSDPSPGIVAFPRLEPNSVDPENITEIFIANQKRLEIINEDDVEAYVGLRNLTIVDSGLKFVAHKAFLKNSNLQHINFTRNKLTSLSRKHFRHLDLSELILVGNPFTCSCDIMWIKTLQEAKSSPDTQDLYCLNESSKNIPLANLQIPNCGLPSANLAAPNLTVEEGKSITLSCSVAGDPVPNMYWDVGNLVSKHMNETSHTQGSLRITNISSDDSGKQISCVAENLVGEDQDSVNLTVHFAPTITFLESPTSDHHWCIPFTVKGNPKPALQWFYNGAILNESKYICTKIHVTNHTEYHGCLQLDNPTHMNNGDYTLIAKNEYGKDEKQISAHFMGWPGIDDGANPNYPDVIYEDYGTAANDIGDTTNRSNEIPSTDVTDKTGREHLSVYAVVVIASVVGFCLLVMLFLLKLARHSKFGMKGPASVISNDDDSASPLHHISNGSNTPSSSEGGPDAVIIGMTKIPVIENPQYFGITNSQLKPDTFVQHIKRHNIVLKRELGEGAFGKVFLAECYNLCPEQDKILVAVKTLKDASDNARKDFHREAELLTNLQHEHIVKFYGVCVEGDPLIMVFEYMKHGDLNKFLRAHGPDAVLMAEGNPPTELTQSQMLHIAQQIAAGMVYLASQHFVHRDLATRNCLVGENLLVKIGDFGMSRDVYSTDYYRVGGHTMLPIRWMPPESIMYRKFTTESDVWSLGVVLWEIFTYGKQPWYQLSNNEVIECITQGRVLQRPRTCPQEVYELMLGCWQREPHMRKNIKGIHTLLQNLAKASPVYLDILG

[12] = biological target: Insulin receptor (Homo sapiens) (UniProt P06213); assay: Inhibition of recombinant human activated IR (1005 to 1310 residues) at 1 uM using KKKSPGEYVNIEFG as substrate measured after 40 mins in presence of [gamma33P]ATP by scintillation counting method relative to control
[13] = biological target: Ephrin type-B receptor 4 (Homo sapiens) (UniProt P54760); assay: Inhibition of recombinant human EphB4 (561 to end residues) at 1 uM using poly(Glu, Tyr) 4:1 as substrate measured after 40 mins in presence of [gamma33P]ATP by scintillation counting method relative to control
[14] = system: Glycogen synthase kinase-3 beta (Homo sapiens), P49841 [UNDEFINED MUTATION]; assay: Inhibition of human recombinant GSK3beta H350L mutant (2 to end residues) at 1 uM using YRRAAVPPSPSLSR as substrate incubated for 40 mins in presence of [gamma-33P]ATP at Km concentration by radiometric assay relative to control; in short: as §1
[15] = biological target: Serine/threonine-protein kinase PAK 6 (Homo sapiens) (UniProt Q9NQU5); assay: Inhibition of recombinant human PAK6 (382 to end residues) at 1 uM using RRRLSFAEPG as substrate measured after 40 mins in presence of [gamma33P]ATP by scintillation counting method relative to control
Sequence of Serine/threonine-protein kinase PAK 6 (Homo sapiens) (Q9NQU5 whole entry, looked up): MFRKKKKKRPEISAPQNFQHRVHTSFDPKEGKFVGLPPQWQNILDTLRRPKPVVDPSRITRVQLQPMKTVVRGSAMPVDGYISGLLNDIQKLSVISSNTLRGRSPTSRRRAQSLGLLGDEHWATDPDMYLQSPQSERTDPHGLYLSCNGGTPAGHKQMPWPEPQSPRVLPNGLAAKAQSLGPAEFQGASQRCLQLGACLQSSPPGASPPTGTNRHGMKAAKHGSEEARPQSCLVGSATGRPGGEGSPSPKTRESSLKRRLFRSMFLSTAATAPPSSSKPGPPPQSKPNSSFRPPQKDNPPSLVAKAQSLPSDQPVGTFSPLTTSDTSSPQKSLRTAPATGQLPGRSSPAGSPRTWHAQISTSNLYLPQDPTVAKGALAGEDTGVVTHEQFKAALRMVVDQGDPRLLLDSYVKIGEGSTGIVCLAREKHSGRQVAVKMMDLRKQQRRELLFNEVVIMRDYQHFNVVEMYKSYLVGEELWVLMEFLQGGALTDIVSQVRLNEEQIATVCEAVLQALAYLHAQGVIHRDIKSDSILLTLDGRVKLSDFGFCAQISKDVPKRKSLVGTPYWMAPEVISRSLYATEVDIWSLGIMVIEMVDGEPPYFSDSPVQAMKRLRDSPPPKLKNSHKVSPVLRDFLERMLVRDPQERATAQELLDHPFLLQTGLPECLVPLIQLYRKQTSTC

A549 [16] = assay: Induction of apoptosis in human A549 cells assessed as increase in Bim protein expression at 0.25 to 1 uM after 24 hrs by Western blot analysis; type: functional, cell-based
In short: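 A549 or H1299 cells exposed to the indicated concentrations for 24 h. Protein extracts then immunoblotted for apoptosis-pathway proteins (Bcl2, Bim, cleaved caspase 3).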

A549 [17] = assay: Induction of cell cycle arrest in human A549 cells assessed as increase in accumulation of cells at G2/M phase at 1 uM after 24 hrs by propidium iodide/RNase staining based flow cytometric analysis; type: functional
In short: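 A549 and H1299 plated at 5×10^5 cells/mL in 6-well plates, treated after adherence for 24 h. Washed with PBS, fixed overnight in ice-cold 75% ethanol, stained with propidium iodide plus RNase A for 30 min at 37 °C, analysed by flow cytometry for phase distribution. Means ± SD, three independent experiments.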

[18] = biological target: Serine/threonine-protein kinase PAK 4 (Homo sapiens) (UniProt O96013); assay: Inhibition of recombinant human PAK4 (295 to end residues) at 1 uM using myelin basic protein as substrate measured after 40 mins in presence of [gamma33P]ATP by scintillation counting method relative to control
[19] = biological target: Non-receptor tyrosine-protein kinase TYK2 (Homo sapiens) (UniProt P29597); assay: Inhibition of human TYK2 (875 to end residues) at 1 uM using GGMEDIYFEFMGGKKK as substrate measured after 40 mins in presence of [gamma33P]ATP by scintillation counting method relative to control
In short: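 Percent inhibition of kinase activity at a single compound concentration, measured by the outsourced Eurofins KinaseProfiler panel. Values are the mean of two independent experiments.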

[20] = biological target: Interleukin-1 receptor-associated kinase 1 (Homo sapiens) (UniProt P51617); settings: 1 uM
Sequence of Interleukin-1 receptor-associated kinase 1 (Homo sapiens) (P51617 whole entry, looked up): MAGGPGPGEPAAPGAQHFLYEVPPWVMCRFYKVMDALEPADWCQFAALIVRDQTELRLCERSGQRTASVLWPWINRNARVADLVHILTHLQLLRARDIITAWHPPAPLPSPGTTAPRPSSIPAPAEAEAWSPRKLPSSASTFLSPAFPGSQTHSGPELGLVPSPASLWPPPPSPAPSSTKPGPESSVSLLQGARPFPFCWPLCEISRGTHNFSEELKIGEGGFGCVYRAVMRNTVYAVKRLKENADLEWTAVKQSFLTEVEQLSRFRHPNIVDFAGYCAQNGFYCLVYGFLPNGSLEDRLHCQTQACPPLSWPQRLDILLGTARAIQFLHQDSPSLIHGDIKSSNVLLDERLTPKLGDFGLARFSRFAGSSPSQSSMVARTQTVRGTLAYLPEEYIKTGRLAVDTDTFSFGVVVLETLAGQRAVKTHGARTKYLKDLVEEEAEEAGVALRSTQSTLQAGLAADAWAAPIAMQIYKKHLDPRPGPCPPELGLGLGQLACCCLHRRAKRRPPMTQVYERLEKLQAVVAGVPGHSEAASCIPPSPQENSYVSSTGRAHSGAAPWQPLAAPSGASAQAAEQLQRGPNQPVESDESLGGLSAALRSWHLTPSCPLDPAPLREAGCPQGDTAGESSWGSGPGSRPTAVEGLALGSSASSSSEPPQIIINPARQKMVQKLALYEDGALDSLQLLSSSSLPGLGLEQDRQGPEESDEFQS

[21] = biological target: Serine/threonine-protein kinase N2 (Homo sapiens) (UniProt Q16513); assay: Inhibition of human PRK2 (501 to end residues) at 1 uM using AKRRRLSSLRA as substrate measured after 40 mins in presence of [gamma33P]ATP by scintillation counting method relative to control; in short: as §1

## CN(C)C(=O)c1cc2cnc(Nc3ccc(NC(=O)CCCCCCCN=C=S)cc3)nc2n1C1CCCC1
A549 [1]
  Activity: 1.26%
[2]
  inhibition: 46%
[3]
  inhibition: 11%
[4]
  inhibition: 16%
[5]
  inhibition: 20%
[6]
  inhibition: 7%
[7]
  inhibition: 75%
[8]
  inhibition: 75%
[9]
  inhibition: 6%
[10]
  inhibition: 6%
[11]
  inhibition: 92%
[12]
  inhibition: -7%
[13]
  inhibition: -4%
[14]
  inhibition: 32%
[15]
  inhibition: 9%
A549 [16]
  Activity: Active
A549 [17]
  Activity: Active
[18]
  inhibition: 10%
[19]
  inhibition: 4%
[20]
  inhibition: 98%
[21]
  inhibition: 11%

From ChEMBL document CHEMBL4376814, “Novel cyclin-dependent kinase 9 (CDK9) inhibitor with suppression of cancer stemness activity against non-small-cell lung cancer” (Eur J Med Chem, 2019)
